The structures appear in SMILES notation. The source made the active and inactive calls. No cut-off for these calls is given here.

In data set [1] the test system is MDCK-II. Nature of the data set: Cytotoxicity against dog MDCK-II cells at 5 uM. Format: toxicity, cell-based, Canis lupus familiaris. The essentials:
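MDCK-II monolayers were exposed to compound at the highest tested concentration of 5 μM in Opti-MEM at 37 °C, 5% CO2, for 4 days. Cytotoxicity was judged by microscopic inspection.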

Data set [2] concerns Influenza A virus. Nature of the data set: Antiviral activity against Influenza virus A/Netherlands/602/2009 assessed as inhibition of virus-LAMP1 binding at 10 uM by biolayer interferometry streptavidin sensor based assay. Format: functional, organism-based. The essentials: (§1)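 Biolayer interferometry was run at 30 °C in PBS with Ca/Mg, shaking at 1000 rpm. Streptavidin sensors were loaded to saturation with biotinylated LAMP1 carrying increased α2,6-linked sialic acids, then dipped into Neth09H1N1 virus mixed with variable compound concentrations. […] Controls had no compound, or OC only.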
For orientation: BLI is a label-free optical method that tracks binding on a fibre tip over time.

A short description of data set [3]: Inhibition of Influenza virus A/Netherlands/602/2009 Neuraminidase using MUNANA as substrate incubated for 60 mins by fluorescence based whole virus assay. The method in brief:
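Whole Neth09H1N1 virus served as the NA source in place of recombinant protein. Compounds were serially diluted 1:2 in 50 mM Tris-HCl, 4 mM CaCl2, pH 6.0, with a fixed non-saturating amount of virus. MUNANA was added to 100 μM final, 37 °C for 60 min, then stopped with 0.1 M glycine, 25% ethanol, pH 10.7. Fluorescence read at ex 340/em 490 nm; IC50 determined.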

Data set [4] can be described thus: Inhibition of Influenza A virus (A/Anascrecca/Spain/1460/2008(H7N9)) recombinant Neuraminidase using MUNANA as substrate incubated for 60 mins by fluorescence based assay. The method in brief:
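Recombinant soluble tetrameric NA (N9 from A/Anascrecca/Spain/1460/2008 or N1 from A/Wisconsin/09/2013) was made in HEK293T cells and purified on Strep-Tactin. Compounds were serially diluted 1:2 in 50 mM Tris-HCl, 4 mM CaCl2, pH 6.0, with a fixed non-saturating amount of NA. MUNANA was added to 100 μM final, 37 °C for 60 min, then stopped with glycine/ethanol at pH 10.7. Fluorescence read at ex 340/em 490 nm; […].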

Data set [5] deals with Influenza A virus. Nature of the data set: Inhibition of Influenza virus A/Netherlands/602/2009 hemagglutinin assessed as reduction of virus-LAMP1 binding in presence of oseltamivir carboxylate by biolayer interferometry. The essentials:
as §1

With `CC[C@@H](CCCCc1cn([C@H]2[C@H](OC(C)=O)[C@@H](OC(C)=O)[C@H](n3cc(CCCC[C@H](CC)O[C@@H]4OC(C(=O)O)=C[C@H](O)[C@H]4NC(C)=O)nn3)O[C@@H]2COC(C)=O)nn1)O[C@@H]1OC(C(=O)O)=C[C@H](O)[C@H]1NC(C)=O`, the Activity entry in data set [1] is recorded as “Non-Toxic”.

The term IC50 denotes the midpoint of a concentration-inhibition curve. Take `CC[C@@H](CCCCc1cn([C@H]2[C@H](O)[C@@H](O)[C@H](n3cc(-c4ccc(-c5cn([C@@H]6O[C@H](CO)[C@@H](n7cc(CCCC[C@H](CC)O[C@@H]8OC(C(=O)O)=C[C@H](O)[C@H]8NC(C)=O)nn7)[C@H](O)[C@H]6O)nn5)cc4)nn3)O[C@@H]2CO)nn1)O[C@@H]1OC(C(=O)O)=C[C@H](O)[C@H]1NC(C)=O`: the inhibition result in data set [2] is “Active”. The Activity entry in data set [1] is “Non-Toxic”. Moreover, the IC50 worked out at 0.08 µM in data set [3] and 3.3 µM in data set [4].

Regarding `CCC(CC)O[C@@H]1C=C(C(=O)O)C[C@H](N)[C@H]1NC(C)=O` [OSELTAMIVIR CARBOXYLATE], in data set [1], the Activity entry was “Non-Toxic”.

For the molecule `C#CCCCC[C@@H](CC)O[C@@H]1OC(C(=O)O)=C[C@H](O)[C@H]1NC(C)=O`, the IC50 in data set [4] stood at 28.2 µM.

For `C#CCCC[C@H](CC)O[C@@H]1CC(C(=O)O)=C[C@H](O)[C@H]1NC(C)=O`, in data set [2], the inhibition result is “Active”. The Activity entry in data set [1] is reported as “Non-Toxic”. In addition, the IC50 in data set [4] came to 2.9 µM.

With `CC[C@@H](CCCCc1cn([C@H]2[C@H](O)[C@@H](O)[C@H](n3cc(-c4ccc(-c5cn([C@@H]6O[C@H](CO)[C@@H](n7cc(-c8cc(O)c(-c9cn([C@@H]%10O[C@H](CO)[C@@H](n%11cc(-c%12ccc(-c%13cn([C@@H]%14O[C@H](CO)[C@@H](n%15cc(CCCC[C@H](CC)O[C@@H]%16OC(C(=O)O)=C[C@H](O)[C@H]%16NC(C)=O)nn%15)[C@H](O)[C@H]%14O)nn%13)cc%12)nn%11)[C@H](O)[C@H]%10O)nn9)cc8O)nn7)[C@H](O)[C@H]6O)nn5)cc4)nn3)O[C@@H]2CO)nn1)O[C@@H]1OC(C(=O)O)=C[C@H](N)[C@H]1NC(C)=O`, the inhibition result in data set [2] was “Active”. Also, the Activity entry in data set [1] is given as “Non-Toxic”.

In the case of `CCC(CC)O[C@@H]1OC(C(=O)O)=C[C@H](O)[C@H]1NC(C)=O`, the IC50 in data set [4] turned out to be 0.47 µM.

For `CC[C@@H](CCCCc1cn([C@H]2[C@H](O)[C@@H](O)[C@H](n3cc(-c4ccc(-c5cn([C@H]6[C@H](O)[C@@H](O)[C@H](n7cc(-c8ccc(-c9cn([C@@H]%10O[C@H](CO)[C@@H](n%11cc(CCCC[C@H](CC)O[C@@H]%12OC(C(=O)O)=C[C@H](O)[C@H]%12NC(C)=O)nn%11)[C@H](O)[C@H]%10O)nn9)cc8)nn7)O[C@@H]6CO)nn5)cc4)nn3)O[C@@H]2CO)nn1)O[C@@H]1OC(C(=O)O)=C[C@H](O)[C@H]1NC(C)=O`, the inhibition result in data set [5] and in data set [2] was “Active” throughout. Further, the Activity entry in data set [1] is “Non-Toxic”.

Take `CC[C@@H](CCCCc1cn([C@H]2[C@H](OC(C)=O)[C@@H](OC(C)=O)[C@H](n3cc(CCCC[C@H](CC)O[C@@H]4OC(C(=O)O)=C[C@H](O)[C@H]4NC(C)=O)nn3)O[C@@H]2CO)nn1)O[C@@H]1OC(C(=O)O)=C[C@H](O)[C@H]1NC(C)=O`: the Activity entry in data set [1] was “Non-Toxic”. In addition, the IC50 was determined as 1.5 µM in data set [3] and 5.2 µM in data set [4].
